From publication PMC7115590 (European Journal of Medicinal Chemistry, 2012)

How the values were obtained:
[1] = system: Kunming mice; assay: Acute toxicity in mice, single oral dose, 14 days observation; assay type: in vivo; details: for No. of dead, 1–7 day / No. of dead, 8–14 day / Total death / mortality: 10 mice; for Body weight, 0 day: group average
In short: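 Male and female Kunming mice (21 ± 2 g) were randomised into 4 groups of 10 (5 male + 5 female). Each group received one oral dose of test compound at 0, 50, 250 or 1250 mg/kg; the 0 group got the same volume of physiological saline. Mice had free food and water at 25 ± 1 °C on a 12-h light/dark cycle. Survival and body weight were recorded up to 14 days.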

[2] = system: HBsAg (hepatitis B surface antigen) secretion; assay: Inhibition of HBsAg secretion in HepG 2.2.15 cells; assay type: cell-based; details: Hepatitis B virus, HepG2.2.15, read-out: HBsAg IC50
[3] = Cytotoxicity; assay type: cell-based; details: human, HepG 2.2.15 cells
[4] = system: HBV DNA replication; assay: Inhibition of HBV DNA replication in HepG 2.2.15 cells; assay type: cell-based; details: Hepatitis B virus, HepG2.2.15, read-out: DNA replication IC50

| SMILES | No. of dead, 1–7 day ([1]; 50 mg/kg oral) | No. of dead, 8–14 day ([1]; 50 mg/kg oral) | Total death ([1]; 50 mg/kg oral) | mortality ([1]; 50 mg/kg oral) | Body weight, 0 day ([1]; 50 mg/kg oral) [g] | No. of dead, 1–7 day ([1]; 250 mg/kg oral) | No. of dead, 8–14 day ([1]; 250 mg/kg oral) | Total death ([1]; 250 mg/kg oral) | mortality ([1]; 250 mg/kg oral) | Body weight, 0 day ([1]; 250 mg/kg oral) [g] | No. of dead, 1–7 day ([1]; 1250 mg/kg oral) | No. of dead, 8–14 day ([1]; 1250 mg/kg oral) | Total death ([1]; 1250 mg/kg oral) | mortality ([1]; 1250 mg/kg oral) | Body weight, 0 day ([1]; 1250 mg/kg oral) [g] | survival and abnormality of mice up to 14 days post administration ([1]; single oral dose at 50, 250 and 1250 mg/kg, Kunming mice of both genders) | IC50 [2] [µM] | CC50 [3] [µM] | IC50 [4] [µM] |
| --- | --- | --- | --- | --- | --- | --- | --- | --- | --- | --- | --- | --- | --- | --- | --- | --- | --- | --- | --- |
| COc1cc(/C=C/C(=O)O[C@H]2CC[C@@]3(C)C(=CC[C@]4(O)[C@@H]3C[C@@H](OC(=O)/C=C(\C)C(C)C)[C@@]3(C)[C@]4(O)CC[C@@]3(O)C(C)=O)C2)cc(OC)c1OC [Compound 18, 3-O-(3,4,5-Trimethoxy)cinnamoyl caudatin] | 0 | 0 | 0/0 | 0/0 | 22.4 | 0 | 0 | 0/0 | 0/0 | 22.3 | 0 | 0 | 0/0 | 0/0 | 22.6 | no dies and abnormality were observed |  |  |  |
| CC(=O)[C@]1(O)CC[C@@]2(O)[C@]1(C)[C@H](OC(=O)/C=C(\C)C(C)C)C[C@@H]1[C@@]3(C)CC[C@H](O)CC3=CC[C@]12O [Compound 1, caudatin] |  |  |  |  |  |  |  |  |  |  |  |  |  |  |  |  | 143 | 245 | 40.6 |
